Hits are enriched below; roughly 2.6% of the tested compounds scored in any of these assays.
TAAR1 ag – agonists of human TAAR1; activation, % at 3 µM; CHO RD-HGA16 TAAR1, Fluo-8 calcium fluorescence; vehicle wells 0%, saturating PEA agonist 100%; hit rate 0.99% among 360,000;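 active = activation above the mean activation of all test compounds in the run plus 3 SD, cut at about 38% in these data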
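Assay system: CHO-derived RD-HGA16 cells with stable Gα16 and human TAAR1; timing: 17-24 h seeding, 75 min 37 °C dye, 30 min RT; read-out: % activation from peak over basal fluorescence ratio, DMSO-to-PEA scaled; measured by: kinetic Fluo-8 calcium fluorescence; benchmarks: low control DMSO, high control PEA (EC100); doses: 3 µM single concentration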
Platelet DG rel – modulates dense granule release in human platelets. hit rate 0.22% among 300,000. inhibition, %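 (compounds screened at 7.5 µM in platelet-rich plasma)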. human platelet-rich plasma, SFLLRN dense granule ATP release, luminescence;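 active = mean replicate score, as percent of positive control, at or above 50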
VLA-4 inh – inhibition in a human VLA-4 binding assay. VLA-4 expressing cells, ligand binding flow cytometry. inhibition, % (about 7 µM as worked out from the volumes in the protocol). hit rate 0.2% among 330,000. AID 2557; in the data active = inhibition above about 50%
TAAR1 antagonist – human TAAR1 antagonism. hit rate 1.5% among 360,000. inhibition, % at 3 µM. CHO RD-HGA16 TAAR1, Fluo-8 calcium fluorescence, antagonist. Q96RJ0. AID 624466;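 active = inhibition above a per-plate cutoff, the mean inhibition of test compounds on that plate plus 3 SD, cut at about 49% in these data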
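Assay system: RD-HGA16 CHO cells with stable hTAAR1 and Gα16 / Reagent: EC80 β-phenethylamine stimulus / Doses: 3 µM, single point / Timing: dye loading 75 min at 37 °C, then 30 min room temperature / Measured by: Fluo-8 intracellular calcium dye fluorescence, real-time kinetic reads / Controls: vehicle wells and EC80 agonist wells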
Rce1 inhib – blocks yeast Ras-converting enzyme; yeast membranes, quenched prenylated peptide cleavage fluorescence; AID 2563; calls only; hit rate 0.27% among 290,000; Q03530;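 active = fall in fluorescence gain of 50% or more versus controls, with final raw signal at or below 3038400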
Target sequence (Q03530 whole entry, looked up): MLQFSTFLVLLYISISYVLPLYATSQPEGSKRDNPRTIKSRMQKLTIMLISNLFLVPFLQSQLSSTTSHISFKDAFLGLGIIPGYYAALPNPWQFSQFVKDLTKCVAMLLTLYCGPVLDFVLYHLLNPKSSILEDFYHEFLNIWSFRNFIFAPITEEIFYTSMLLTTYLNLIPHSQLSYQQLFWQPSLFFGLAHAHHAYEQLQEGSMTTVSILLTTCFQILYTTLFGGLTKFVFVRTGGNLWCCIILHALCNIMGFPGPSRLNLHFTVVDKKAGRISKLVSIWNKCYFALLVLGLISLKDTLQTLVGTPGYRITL
nonsel antag count – counter-screen for TAAR1 antagonists: nonselective antagonists. shares compounds with TAAR1 antagonist. inhibition, % at 3 µM. counterscreen cell line, calcium fluorescence, antagonist mode. AID 651780. hit rate 77% among 2,400; in the data active = inhibition above about 22%;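 also: CHO-Ga16 host cells stimulated with ATP at an EC80 level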
TAAR1 ant conf – confirmation of human TAAR1 antagonists; hit rate 40% among 2,400; shares compounds with TAAR1 antagonist; AID 651785; TAAR1-expressing cells, fluorescence antagonist read-out; inhibition, % at 3 µM; in the data active = inhibition above about 49%;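 also: CHO-Ga16 host cells challenged with agonist PEA near its EC80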
Ga16 ag counter – nonselective Ga16 agonist in TAAR1 antagonist counter-screen. shares compounds with TAAR1 antagonist. Ga16-expressing cells, calcium fluorescence, agonist counterscreen. activation, % at 3 µM. hit rate 18% among 2,400. AID 651953; in the data active = activation above about 12%
TAAR1 ag counter – counter-screen for human TAAR1 antagonists: TAAR1 agonists. shares compounds with TAAR1 antagonist. hTAAR1 cell line, fluorescence activation, agonist mode. activation, % at 3 µM. hit rate 2% among 2,400; in the data active = activation above about 37%;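 also: CHO cells stably expressing TAAR1 with calcium dye readout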
Large screens that a line does not name were inactive (follow-up assays come after a bar, where shown).

COc1nc(N/N=C/c2ccc(-c3ccccc3[N+](=O)[O-])o2)nc(N2CCOCC2)n1	TAAR1 antagonist 64.2 | nonsel antag count inactive | TAAR1 ant conf inactive | Ga16 ag counter 12.2 | TAAR1 ag counter inactive
COc1ccc(CCNc2oc(COc3ccccc3Cl)nc2C#N)cc1OC	TAAR1 antagonist 64.0 | nonsel antag count 39.2 | TAAR1 ant conf 55.5 | Ga16 ag counter inactive | TAAR1 ag counter inactive
COc1cccc(N=c2oc3cc(O)ccc3cc2C(=O)NCC2CCCO2)c1 (stereo not drawn)	TAAR1 antagonist 57.5 | nonsel antag count 35.0 | TAAR1 ant conf 55.4 | Ga16 ag counter inactive | TAAR1 ag counter inactive
O=C1c2ccccc2C(c2nnnn2Cc2ccccc2)N1CCc1c[nH]c2ccccc12 (stereo not drawn)	TAAR1 antagonist 72.0 (no result: Platelet DG rel, VLA-4 inh, Rce1 inhib) | nonsel antag count 39.5 | TAAR1 ant conf 61.7 | Ga16 ag counter inactive | TAAR1 ag counter inactive
O=C(N/N=C/c1ccccc1F)c1ccccc1OCc1ccccc1	TAAR1 antagonist 51.2 | nonsel antag count inactive | TAAR1 ant conf inactive | Ga16 ag counter inactive | TAAR1 ag counter inactive
COc1cc(/C=N/NC(=O)c2ccoc2C)ccc1O	none
CC(OC(=O)COc1ccc(Nc2ccccc2)cc1)C(=O)N(C)c1ccccc1 (stereo not drawn)	TAAR1 antagonist 73.0 | nonsel antag count 30.3 | TAAR1 ant conf inactive | Ga16 ag counter inactive | TAAR1 ag counter inactive
O=S1(=O)N[C@@H](Cc2ccccc2)COc2cccc(N3CCN(Cc4ccccc4F)CC3)c21	TAAR1 antagonist 70.6 (no result: Platelet DG rel, VLA-4 inh, Rce1 inhib) | nonsel antag count 35.1 | TAAR1 ant conf 50.3 | Ga16 ag counter inactive | TAAR1 ag counter inactive
COc1ccc(-c2[nH]c(-c3ccccc3)nc2SCC(=O)Nc2nccs2)cc1	TAAR1 antagonist 48.7 (no result: Platelet DG rel, Rce1 inhib) | nonsel antag count inactive | TAAR1 ant conf inactive | Ga16 ag counter inactive | TAAR1 ag counter inactive
COc1ccc(C(=O)N2N=C(c3cccc(NS(C)(=O)=O)c3)CC2c2cccs2)cc1 (stereo not drawn)	TAAR1 antagonist 60.6 | nonsel antag count 31.4 | TAAR1 ant conf inactive | Ga16 ag counter inactive | TAAR1 ag counter inactive
COc1cc(C(=O)OCc2csc(CC(=O)Nc3cc(C)ccc3C)n2)ccc1OC(F)F	TAAR1 antagonist 65.5 (no result: Platelet DG rel, VLA-4 inh, Rce1 inhib) | nonsel antag count 41.8 | TAAR1 ant conf 52.6 | Ga16 ag counter inactive | TAAR1 ag counter inactive
Cc1ccc(Cn2nc(C)c(NC(=O)c3cc(-c4ccco4)on3)c2C)cc1	none (no result: TAAR1 ag, TAAR1 antagonist)
CC(=O)Nc1ccc(C(=O)N/N=C/c2ccccc2OCc2ccccc2)cc1	TAAR1 antagonist 52.4 | nonsel antag count 31.7 | TAAR1 ant conf inactive | Ga16 ag counter inactive | TAAR1 ag counter inactive
CC(C)NC(=O)C1(C)CCCN1Cc1csc2ccccc12 (stereo not drawn)	none (no result: Platelet DG rel, VLA-4 inh, Rce1 inhib)
COc1ccccc1N1CCN(Cc2cc3c(cc2O)OCO3)CC1	none
Cc1c(Cl)cccc1-n1cnc(=O)c2ccccc21	none
CC1(C)OC2C(O1)[C@@H](CO)O[C@H]2n1cnc2c(N)ncnc21 (stereo partly drawn)	none
COc1cccc(N/C(N)=N/c2nc(CSc3ccccn3)cc(=O)[nH]2)c1	none (no result: TAAR1 ag, TAAR1 antagonist)
Cc1cccc(C)c1NC1=NC2(CCCCC2)N=C(N)N1	none
CC(=O)Nc1ccc(CN2C(=O)C(CCc3ccccc3)ON=C2c2cnccn2)cc1 (stereo not drawn)	TAAR1 antagonist 76.2 (no result: Platelet DG rel, VLA-4 inh, Rce1 inhib) | nonsel antag count 29.1 | TAAR1 ant conf 54.3 | Ga16 ag counter inactive | TAAR1 ag counter inactive
COc1ccc(CCNC(=O)c2ccccc2NC(=O)C2=C(C)OCCS2)cc1OC	TAAR1 antagonist 69.8 | nonsel antag count 30.3 | TAAR1 ant conf 51.1 | Ga16 ag counter inactive | TAAR1 ag counter inactive

Screening results: PubChem, several laboratories
